Converted amounts (≈) assume the structure as drawn.
What was measured:
HepG2 = assay: Cytotoxicity against human HepG2 cells after 12 days by methylene blue colorimetric method; format: functional, cell-based; conditions: HepG2, 288 h
How it was run: (§1)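 Hep G2 and HBV-transfected Hep G2 (Hep 2,2,15) cells were grown in RPMI 1640 or DMEM with 10% FCS, 100 units/mL penicillin and 100 µg/mL streptomycin, at 37 °C in humidified 5% CO2. Viability was measured by methylene blue staining, read at 592 nm. IC50 is the concentration giving 50% lower absorbance than drug-free controls.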

[1] = Cytotoxicity against human HepG2(2.2.15) cells after 12 days by methylene blue colorimetric method; format: functional, cell-based; conditions: HepG2 2.2.15, 288 h; how it was run: as §1

Row | SMILES | IC50 (HepG2) [µg/mL] | IC50 [1] [µg/mL]
1 | CCCCCCCCCCCCC(O)C(O)CCC(O)C1CCC(CCCCCCC[C@@H](O)CC2=C[C@H](C)OC2=O)O1 (mixture of isomers) [MURICATETROCIN A/B] | 0.0495 | 0.00483
2 | COc1cccc2c1C(=O)c1c(O)c3c(c(O)c1C2=O)C[C@@](O)(C(=O)CO)C[C@@H]3O[C@H]1C[C@H](N)[C@H](O)[C@H](C)O1 [DOXORUBICIN] |  | 0.45 (≈ 0.828 µM)
3 | CCCCCCCC(O)C(O)CC[C@H](O)[C@@H]1CC[C@H](CCCCCCCCCCCC[C@@H](O)CC2=C[C@H](C)OC2=O)O1 (stereo partly specified) [MURICIN C] |  | 0.00387 (≈ 0.00648 µM)
4 | CCCCCC(O)C(O)CCCCCC[C@H](O)[C@@H]1CC[C@H](CCCCCCCCCC[C@H](O)CC2=C[C@H](C)OC2=O)O1 (stereo partly specified) [MURICIN B] |  | 0.00429 (≈ 0.00719 µM)
5 | CCCCCC(O)C(O)CCCCCC[C@@H](O)[C@H]1CC[C@H](CCCCCCCCCC[C@@H](O)CC2=C[C@H](C)OC2=O)O1 (stereo partly specified) [MURICIN A] |  | 0.00513 (≈ 0.00859 µM)
6 | CCCCCCCCCCCCCC[C@@H](O)[C@H]1CC[C@H]([C@H](O)CC[C@H](O)CCCCCCCC2=C[C@H](C)OC2=O)O1 [LONGIFOLICIN] | 0.000404 (≈ 0.000695 µM) | 0.0049 (≈ 0.00844 µM)
7 | CCCCCCCCCCCC[C@@H](O)[C@H]1CC[C@H]([C@H](O)CCCC[C@H](O)CCCCCCCC2=C[C@H](C)OC2=O)O1 [COROSSOLINE] | 0.353 (≈ 0.608 µM) | 0.234 (≈ 0.403 µM)
8 | CCCCC(O)C(O)C/C=C\CC[C@H](O)[C@@H]1CC[C@@H](CCCCCCCCCCCC[C@@H](O)CC2=C[C@H](C)OC2=O)O1 (stereo partly specified) [MURICIN F] | 0.0428 (≈ 0.0719 µM) | 0.00386 (≈ 0.00649 µM)
9 | CCCCCCCCCCCC[C@@H](O)[C@H]1CC[C@@H]([C@@H](O)CCCCC(=O)CCCCCCCC2=C[C@H](C)OC2=O)O1 [COROSSOLONE] | 0.48 (≈ 0.829 µM) | 0.284 (≈ 0.491 µM)
10 | CCCCCCCC(O)C(O)CC[C@H](O)[C@@H]1CC[C@@H](CCCCCCCCCC[C@@H](O)CC2=C[C@H](C)OC2=O)O1 (stereo partly specified) [MURICIN D] | 0.00066 (≈ 0.00116 µM) | 0.048 (≈ 0.0844 µM)

Source: ChEMBL document CHEMBL1155724, “Novel cytotoxic annonaceous acetogenins from Annona muricata” (J Nat Prod, 2001)
